Results as given in ChEMBL document CHEMBL1149243, “Lactams as EP4 prostanoid receptor agonists. 3. Discovery of N-ethylbenzoic acid 2-pyrrolidinones as subtype selective agents” (J Med Chem, 2004).
pKi: −log10 of the molar value.

Tests used:
[1] = Volume of distribution in Wistar Han rat at 1 mg/kg, iv; type: ADME, organism-based; parameters: dose 1 mg/kg, route intravenous; details: in vivo, read-out: Vbeta
Summary of the method: (§1)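 Single i.v. dose of 1.0 mg/kg lactam; parent compound in plasma quantified by LC-MS/MS with detection down to 0.1 ng/mL. Reported values are averages after i.v. dosing.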

[2] = target: T1, Prostaglandin E2 receptor EP4 subtype (Homo sapiens, UniProt P35408); assay: Functional activity at human EP4 receptor
T1 sequence (P35408 whole entry): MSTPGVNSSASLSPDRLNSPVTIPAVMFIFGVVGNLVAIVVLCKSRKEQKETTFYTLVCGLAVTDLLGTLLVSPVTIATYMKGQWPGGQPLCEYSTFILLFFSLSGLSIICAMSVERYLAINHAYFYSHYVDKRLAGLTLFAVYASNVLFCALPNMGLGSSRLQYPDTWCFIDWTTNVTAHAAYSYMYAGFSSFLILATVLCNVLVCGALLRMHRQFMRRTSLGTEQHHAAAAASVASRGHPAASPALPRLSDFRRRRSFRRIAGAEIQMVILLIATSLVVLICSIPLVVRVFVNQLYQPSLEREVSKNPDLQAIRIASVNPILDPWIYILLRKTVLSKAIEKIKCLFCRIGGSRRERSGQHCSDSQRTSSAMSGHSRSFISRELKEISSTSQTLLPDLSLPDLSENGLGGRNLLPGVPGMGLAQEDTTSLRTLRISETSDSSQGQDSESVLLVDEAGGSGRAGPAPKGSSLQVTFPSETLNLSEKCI

[3] = target: T2, Prostaglandin E2 receptor EP1 subtype (Homo sapiens, UniProt P34995); assay: Binding affinity to human EP1 receptor
T2 sequence (P34995 whole entry): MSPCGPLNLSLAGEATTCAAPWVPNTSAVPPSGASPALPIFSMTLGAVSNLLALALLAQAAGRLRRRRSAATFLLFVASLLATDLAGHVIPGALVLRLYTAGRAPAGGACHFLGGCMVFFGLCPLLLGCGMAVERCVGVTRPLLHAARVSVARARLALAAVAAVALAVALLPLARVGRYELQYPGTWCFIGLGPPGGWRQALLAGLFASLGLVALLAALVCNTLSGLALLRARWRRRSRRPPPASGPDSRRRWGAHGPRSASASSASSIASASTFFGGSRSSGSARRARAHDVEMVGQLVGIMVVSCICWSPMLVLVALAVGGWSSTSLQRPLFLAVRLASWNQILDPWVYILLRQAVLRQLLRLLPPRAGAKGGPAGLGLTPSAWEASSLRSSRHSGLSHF

[4] = target: T3, Prostaglandin E2 receptor EP3 subtype (Homo sapiens, UniProt P43115); assay: Binding affinity to human EP3 receptor
T3 sequence (P43115 whole entry): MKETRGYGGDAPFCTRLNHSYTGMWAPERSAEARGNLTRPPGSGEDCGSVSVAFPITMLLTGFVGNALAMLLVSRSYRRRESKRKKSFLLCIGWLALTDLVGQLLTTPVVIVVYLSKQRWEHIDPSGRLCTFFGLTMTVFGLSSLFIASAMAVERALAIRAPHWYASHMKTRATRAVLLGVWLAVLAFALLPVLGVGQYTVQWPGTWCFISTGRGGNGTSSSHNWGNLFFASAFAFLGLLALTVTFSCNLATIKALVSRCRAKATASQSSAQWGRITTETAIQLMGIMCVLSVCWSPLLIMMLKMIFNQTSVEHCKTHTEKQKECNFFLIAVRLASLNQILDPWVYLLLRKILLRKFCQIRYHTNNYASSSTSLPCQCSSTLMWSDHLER

[5] = target: T1, Prostaglandin E2 receptor EP4 subtype; assay: Binding affinity to human EP4 receptor
[6] = Clearance in Wistar Han rat at 1 mg/kg, iv; type: ADME, organism-based; parameters: dose 1 mg/kg, route intravenous; details: in vivo; summary of the method: as §1
[7] = Half life in Wistar Han rat at 1 mg/kg, iv; type: ADME, organism-based; parameters: dose 1 mg/kg, route intravenous; details: in vivo; summary of the method: as §1
[8] = target: Prostaglandin E2 receptor EP2 subtype (Homo sapiens, UniProt P43116); assay: Binding affinity to human EP2 receptor
Chain of Prostaglandin E2 receptor EP2 subtype (P43116 whole entry): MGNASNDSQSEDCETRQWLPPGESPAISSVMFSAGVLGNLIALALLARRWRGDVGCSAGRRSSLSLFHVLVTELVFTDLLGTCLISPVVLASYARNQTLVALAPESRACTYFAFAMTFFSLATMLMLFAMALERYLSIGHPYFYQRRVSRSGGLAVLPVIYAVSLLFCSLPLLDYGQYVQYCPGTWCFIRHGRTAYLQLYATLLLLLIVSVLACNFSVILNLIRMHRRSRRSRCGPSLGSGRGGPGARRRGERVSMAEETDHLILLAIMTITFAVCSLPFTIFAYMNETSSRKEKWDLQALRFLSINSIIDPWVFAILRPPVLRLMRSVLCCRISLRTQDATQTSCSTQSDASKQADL

Vd [1] [L/kg]	EC50 [2]	pKi [3]	pKi [4]	Ki [5]	clearance [6] [mL/min/kg]	half-life [7] [min]	Ki [8]	Ki [4]	SMILES
1.5	–	–	–	–	–	–	–	–	CCCCC[C@H](O)/C=C/[C@H]1CCC(=O)N1CCCCOCC(=O)O
–	0.04 nM (agonist)	4.74	4.27	–	–	–	–	–	Cc1cc(Cl)ccc1-c1cccc([C@H](O)CC[C@H]2CCC(=O)N2CCc2ccc(C(=O)O)cc2)c1
–	11 nM (agonist)	< 4.00	4.96	2.9 nM (antagonist)	41.7	46.8	–	–	CCCCC[C@H](O)/C=C/[C@H]1CCC(=O)N1CCc1ccc(C(=O)O)cc1
–	5.9 nM (agonist)	–	< 4.00	0.7 nM (antagonist)	–	–	2500 nM (antagonist)	–	COCc1cccc(C[C@H](O)/C=C/[C@H]2CCC(=O)N2CCc2ccc(C(=O)O)cc2)c1
–	17 nM (agonist)	–	–	3.8 nM (antagonist)	10.5	45.6	4700 nM (antagonist)	1.9 µM (antagonist)	CCCCC[C@H](O)/C=C/[C@H]1CCC(=O)N1CCSCCCC(=O)O
–	12 nM (agonist)	–	< 4.00	6.9 nM (antagonist)	–	–	3700 nM (antagonist)	–	CCCCC[C@H](O)/C=C/[C@H]1CCC(=O)N1CCc1ccc(C(=O)O)s1

The remaining lines, values behind:

SMILES	Vd [1] [L/kg]	EC50 [2]	pKi [3]	pKi [4]	Ki [5]	clearance [6] [mL/min/kg]	half-life [7] [min]	Ki [8]	Ki [4]
O=C(O)c1ccc(CCN2C(=O)CC[C@@H]2/C=C/[C@@H](O)CCC2CCC2)cc1	–	0.2 nM (agonist)	–	4.10	1 nM (antagonist)	–	–	75 nM (antagonist)	–
O=C(O)c1ccc(CCN2C(=O)CC[C@@H]2CC[C@@H](O)CCC2CCC2)cc1	–	150 nM (agonist)	–	4.11	18 nM (antagonist)	–	–	220 nM (antagonist)	–
CCCCC[C@H](O)CC[C@H]1CCC(=O)N1CCc1ccc(C(=O)O)cc1	15.3	130 nM (agonist)	–	4.04	17 nM (antagonist)	50	210	35 nM (antagonist)	–
CCCCC[C@H](O)/C=C/[C@H]1CCC(=O)N1CCCCCCC(=O)O	6.9	–	–	–	–	91.7	52.2	–	–
